Most compounds without a hit are left out; they make up all but 2.5% or so of the library.
TRPN1 ag – zebrafish TRPN1 channel agonists, primary screen, cell-based, HEK293, calcium fluorescence | HEK293 zebrafish TRPN1-YFP, Fluo-8 calcium fluorescence; 100% = response to 87 µM carbachol | activation, % at 3 µM | 220,000 tested, 0.18% active | AID 1424, 2008;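 active means activation above its plate's cutoff, the mean activation of test wells on that plate plus 3 SD, cut at about 19% in these data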;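 further: 0% = DMSO alone and 100% = 87 µM carbachol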
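Material: zebrafish TRPN1-YFP in HEK293 cells. Doses: one dose of 3 µM, 0.3% DMSO. Incubation: dye 1 h 37 °C plus 30 min RT. Measured by: intracellular calcium fluorescence with Fluo-8.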
OX1R antag-1 – antagonists of human orexin 1 receptor (OX1R). OX1R-expressing cells, FRET antagonist read-out. inhibition, % at 6.6 µM. 330,000 tested, 1.8% active. AID 485270, 2010; in the data active means inhibition mostly above about 38%, no sharp cut-off; inactive means mostly below about 40%;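 further: 0% = agonist challenge alone and 100% = reference antagonist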
Target sequence (O43613 whole entry, looked up): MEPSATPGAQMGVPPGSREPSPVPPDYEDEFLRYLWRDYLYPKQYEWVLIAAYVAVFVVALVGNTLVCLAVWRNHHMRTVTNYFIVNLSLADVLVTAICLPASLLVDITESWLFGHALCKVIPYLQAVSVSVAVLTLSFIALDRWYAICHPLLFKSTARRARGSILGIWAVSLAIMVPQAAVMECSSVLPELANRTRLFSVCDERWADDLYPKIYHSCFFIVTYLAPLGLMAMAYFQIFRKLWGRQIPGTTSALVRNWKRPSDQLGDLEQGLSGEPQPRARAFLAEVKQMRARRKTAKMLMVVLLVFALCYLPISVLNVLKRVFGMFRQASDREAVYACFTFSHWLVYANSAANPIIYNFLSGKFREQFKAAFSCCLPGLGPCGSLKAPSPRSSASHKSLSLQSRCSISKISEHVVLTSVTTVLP
TRPML3 ag – human TRPML3 channel agonists, primary screen, cell-based, HEK293 TRPML3-YFP, Fluo-8 calcium fluorescence, 3 µM. activation, % at 3 µM. Mucolipin-3 (Homo sapiens), Q8TDD5. 100% = the carbachol control signal. 220,000 tested, 0.29% active;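 active means activation above its plate's cutoff, the mean activation of the plate's test wells plus 3 SD, cut at about 12% in these data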;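 further: 0% = DMSO only wells and 100% = carbachol wells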
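system = HEK293 cells stably carrying human TRPML3-YFP | doses = one concentration, 3 µM nominal, 0.3% DMSO | timing = dye loading 1 h 37 °C then 30 min ambient, 125 s read | detection = Fluo-8 calcium dye fluorescence, ex 470-495, em 515-575 nm | benchmarks = high control carbachol 87 µM, low control DMSO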
OX1R antag-2 – OX1R (HCRTR1) antagonists, primary screen, fluorescence, CHO/OX1R cells, Fluo-8 calcium, orexin A | Orexin/Hypocretin receptor type 1 (Homo sapiens), O43613 | Fluo-8 calcium fluorescence | inhibition, % at 5 µM | 330,000 tested, 0.43% active | AID 434989, 2010;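 active means inhibition above its plate's threshold, mean inhibition of all tested compounds on the plate plus 3 SD, cut at about 37% in these data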;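 further: 0% = orexin A challenge wells and 100% = SB-334867-A antagonist wells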
CHO parental Ca – ATP-evoked calcium signal inhibitors, parental CHO, primary screen, counter-screen for OX1R antagonist project, cell-based, fluorescence, Fluo-8 calcium dye | parental CHO-K1, ATP-induced calcium, Fluo-8 fluorescence | inhibition, % at 5.6 µM | 330,000 tested, 0.63% active | AID 463079, 2010;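 active means inhibition above that plate's mean sample inhibition plus 3 SD, cut at about 26% in these data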;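 further: 0% = ATP-challenged DMSO wells and 100% = DMSO wells without ATP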
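Measured by: calcium-sensitive Fluo-8 fluorescence / Test system: CHO parental line / Controls: ATP-challenged DMSO wells low, unchallenged DMSO wells high / Measure: % inhibition / Compound: single nominal dose of 5.6 µM per compound / Replicates: single well per compound, no replicates / Reagent: ATP as calcium-mobilizing challenge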
* marks the source's active call; other numbers are inactive results; nt = no result given.

SMILES | TRPN1 ag | OX1R antag-1 | TRPML3 ag | OX1R antag-2 | CHO parental Ca
COc1ccc(NC(=O)Cc2ccc(-c3ccccc3)cc2)cn1 | 2 | 19 | 1 | 10 | 69*
O=S(=O)(c1ccc2c(c1)OCCO2)N1CCN(S(=O)(=O)c2ccccn2)CC1 | nt | 4 | nt | 9 | -2
NC(=O)C1CCN(c2ccc3c(c2)S(=O)(=O)c2ccccc2C3=O)CC1 | nt | 58 | nt | -18 | -4
CC1=Nc2ccccc2/C1=C/c1sc(=S)n(-c2cccc(C(=O)O)c2)c1O | 20* | nt | 18* | nt | nt
Clc1nnc(Cl)c2c1ncn2Cc1ccccc1 | nt | 4 | nt | -2 | 1
Cc1cc(Cl)ccc1OCCCC(N)=O | 1 | 14 | 1 | 0 | 4
CC12CCC(C(=O)Nc3nc4ccccc4s3)(OC1=O)C2(C)C (centres undefined) | 0 | 2 | 1 | -18 | -19
Cc1cccc(NC(=O)CC2c3ccccc3Oc3ccccc32)c1 | -2 | 51* | 0 | -11 | -12
CC(=O)N(CN1C(=O)c2ccc([N+](=O)[O-])cc2C1=O)c1cccc(C(=O)O)c1 | 2 | 52* | 0 | 1 | 13
CSc1cccc(NS(=O)(=O)c2ccc3c(c2)CCN3C(C)=O)c1 | nt | 22 | nt | 47 | 64*
O=C(Nc1nc2ccccc2s1)c1ccccc1 | 0 | 10 | 1 | -20 | -10
CCC1CCCCN1C(=O)COC(=O)CSc1ccc(C(N)=O)cc1[N+](=O)[O-] (centres undefined) | nt | 20 | nt | -12 | -17
Oc1c(Br)cc(Br)cc1CNc1cccc2cccnc12 | nt | 29* | nt | 5 | -9
CCOc1ccc(-n2c(=S)sc3c(=O)[nH]c(SCC(=O)C(C)(C)C)nc32)cc1 | -1 | 48* | 0 | 1 | -8
COc1ccc(C(=O)NNC(=O)c2cc3cccc(OC)c3oc2=O)cc1 | 2 | 50* | 1 | -16 | -5
CCNC(=O)C(=O)NCC(c1ccc2c(c1)OCO2)N1CCOCC1 (centres undefined) | nt | 4 | nt | -10 | 3
NCCCNc1nc(N)c([N+](=O)[O-])c(NC2CCCCC2)n1 | nt | -7 | nt | -10 | -12
CC(C)(C)S(=O)(=O)/C(C#N)=N/Nc1ccc(Cl)cc1 | 21* | 34 | 11 | 2 | 11
CCN(CC(=O)Nc1cc(S(=O)(=O)N2CCOCC2)ccc1C)Cc1ccccc1 | nt | 26 | nt | -27 | -20
CCOC(=O)C1CCN(S(=O)(=O)c2ccccc2)CC1 | nt | -8 | nt | -16 | -9
Cc1cc(NC(=O)c2cc([N+](=O)[O-])cc([N+](=O)[O-])c2)no1 | -1 | 57* | -1 | -22 | -9
Nc1ccc(S(=O)(=O)NCC(=O)OCCOc2ccccc2)cc1[N+](=O)[O-] | nt | 42 | nt | -8 | -1
CN1CCN(C(=O)C2CCC(=O)N(CCc3cccc(F)c3)C2)CC1 (centres undefined) | nt | 15 | nt | 0 | -1
COc1ccc(CCNC(=O)C(=O)NCC2CCCN2S(=O)(=O)c2ccccc2)cc1 (centres undefined) | nt | 22 | nt | 5 | -22
COc1ccccc1-c1noc(CCCC(=O)Nc2ccc(C(N)=O)cc2)n1 | 0 | 7 | 0 | -17 | 3
CCOC(=O)CSc1nc2c(c(-c3ccc(C)o3)c1C#N)CCCC2 | -1 | 15 | 0 | -32 | 33*
CCCc1ccc(Oc2c(-c3ccc(O)c(C)c3O)n[nH]c2C)cc1 | 10 | 3 | 2 | 23 | 29*
CC(SCc1ccccc1)C(=O)N/N=C/c1ccc(OCC(=O)NCc2ccco2)cc1 (centres undefined) | 2 | 56* | 1 | 24 | -2
Cc1ccc2nc(SCC(=O)c3c[nH]c4ccccc34)[nH]c2c1 | -1 | 24 | 1 | -9 | -25
N#CCc1ccc(NS(=O)(=O)c2ccc(C3CCCCC3)cc2)cc1 | 3 | 17 | 2 | 13 | 68*
